Data from ChEMBL document CHEMBL1151705, “Novel azalides derived from 16-membered macrolides. Part II: Isolation of the linear 9-formylcarboxylic acid and its sequential macrocyclization with an amino alcohol or an azidoamine” (2008).
In brackets after ≈: the same amount, converted by molar mass.

Legend:
Type in all cases: functional
[1] = tested on: Staphylococcus aureus; assay: Antimicrobial activity against drug-susceptible Staphylococcus aureus 209P JC-1 after 20 hrs by agar dilution method; conditions: Staphylococcus aureus, 209P, 20 h; read-out: MIC
Outline: (§1)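 Agar dilution MIC. S. aureus seed culture was grown in sensitivity test broth. Cell suspension (about 10⁶ CFU/ml) was inoculated onto sensitivity disk agar with 5% horse blood and incubated at 37 °C for 20 h. MIC was the lowest drug concentration that prevented visible growth.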

[2] = tested on: Haemophilus influenzae; assay: Antimicrobial activity against drug-susceptible Haemophilus influenzae 3 after 20 hrs by agar dilution method; conditions: Haemophilus influenzae, 20 h; read-out: MIC
Outline: (§2)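 Streptococci, H. influenzae and M. catarrhalis were precultured on blood agar plates. Suspensions of about 10⁶ CFU/ml were inoculated onto sensitivity disk agar supplemented with 5% horse blood and incubated at 37 °C for 20 h. MIC was read as the lowest drug concentration with no visible growth.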

[3] = tested on: Streptococcus pneumoniae; assay: Antimicrobial activity against Streptococcus pneumoniae 4 constitutively expressing ermB after 20 hrs by agar dilution method; conditions: Streptococcus pneumoniae, 20 h; read-out: MIC; outline: as §2
[4] = tested on: Staphylococcus aureus; assay: Antimicrobial activity against Staphylococcus aureus 5 expressing inducible ermB after 20 hrs by agar dilution method; conditions: Staphylococcus aureus, 20 h; read-out: MIC; outline: as §1
[5] = tested on: Streptococcus pneumoniae; assay: Antimicrobial activity against Streptococcus pneumoniae 8 expressing inducible ermB after 20 hrs by agar dilution method; conditions: Streptococcus pneumoniae, 20 h; read-out: MIC; outline: as §2
[6] = tested on: Haemophilus influenzae; assay: Antimicrobial activity against drug-susceptible Haemophilus influenzae 1 after 20 hrs by agar dilution method; conditions: Haemophilus influenzae, 20 h; read-out: MIC; outline: as §2
[7] = tested on: Streptococcus pneumoniae; assay: Antimicrobial activity against drug-susceptible Streptococcus pneumoniae DP1 Type1 after 20 hrs by agar dilution method; conditions: Streptococcus pneumoniae, 20 h; read-out: MIC; outline: as §2
[8] = tested on: Streptococcus pneumoniae; assay: Antimicrobial activity against Streptococcus pneumoniae 9 expressing mefA after 20 hrs by agar dilution method; conditions: Streptococcus pneumoniae, 20 h; read-out: MIC; outline: as §2
[9] = tested on: Streptococcus pneumoniae; assay: Antimicrobial activity against drug-susceptible Streptococcus pneumoniae 3 after 20 hrs by agar dilution method; conditions: Streptococcus pneumoniae, 20 h; read-out: MIC; outline: as §2
[10] = tested on: Streptococcus pneumoniae; assay: Antimicrobial activity against Streptococcus pneumoniae 6 constitutively expressing ermB after 20 hrs by agar dilution method; conditions: Streptococcus pneumoniae, 20 h; read-out: MIC; outline: as §2
[11] = tested on: Staphylococcus aureus; assay: Antimicrobial activity against drug-susceptible Staphylococcus aureus 3 after 20 hrs by agar dilution method; conditions: Staphylococcus aureus, 20 h; read-out: MIC; outline: as §1
[12] = tested on: Streptococcus pneumoniae; assay: Antimicrobial activity against Streptococcus pneumoniae 7 expressing inducible ermB after 20 hrs by agar dilution method; conditions: Streptococcus pneumoniae, 20 h; read-out: MIC; outline: as §2
[13] = tested on: Streptococcus pyogenes; assay: Antimicrobial activity against Streptococcus pyogenes 2 constitutively expressing ermB after 20 hrs by agar dilution method; outline: as §2
[14] = tested on: Streptococcus pyogenes; assay: Antimicrobial activity against drug-susceptible Streptococcus pyogenes 1 after 20 hrs by agar dilution method; conditions: Streptococcus pyogenes, 20 h; read-out: MIC; outline: as §2
[15] = tested on: Haemophilus influenzae; assay: Antimicrobial activity against drug-susceptible Haemophilus influenzae 2 after 20 hrs by agar dilution method; conditions: Haemophilus influenzae, 20 h; read-out: MIC; outline: as §2
[16] = tested on: Moraxella catarrhalis; assay: Antimicrobial activity against drug-susceptible Moraxella catarrhalis 2 after 20 hrs by agar dilution method; conditions: Moraxella catarrhalis, 20 h; read-out: MIC; outline: as §2
[17] = tested on: Staphylococcus aureus; assay: Antimicrobial activity against drug-susceptible Staphylococcus aureus 2 after 20 hrs by agar dilution method; conditions: Staphylococcus aureus, 20 h; read-out: MIC; outline: as §1
[18] = tested on: Haemophilus influenzae; assay: Antimicrobial activity against drug-susceptible Haemophilus influenzae 4 after 20 hrs by agar dilution method; conditions: Haemophilus influenzae, 20 h; read-out: MIC; outline: as §2
[19] = tested on: Staphylococcus aureus; assay: Antimicrobial activity against Staphylococcus aureus 4 constitutively expressing ermA after 20 hrs by agar dilution method; outline: as §1
[20] = tested on: Streptococcus pneumoniae; assay: Antimicrobial activity against drug-susceptible Streptococcus pneumoniae 2 after 20 hrs by agar dilution method; conditions: Streptococcus pneumoniae, 20 h; read-out: MIC; outline: as §2
[21] = tested on: Streptococcus pneumoniae; assay: Antimicrobial activity against Streptococcus pneumoniae 10 expressing mefA after 20 hrs by agar dilution method; conditions: Streptococcus pneumoniae, 20 h; read-out: MIC; outline: as §2
[22] = tested on: Moraxella catarrhalis; assay: Antimicrobial activity against drug-susceptible Moraxella catarrhalis 1 after 20 hrs by agar dilution method; conditions: Moraxella catarrhalis, 20 h; read-out: MIC; outline: as §2
[23] = tested on: Streptococcus pyogenes; assay: Antimicrobial activity against Streptococcus pyogenes 3 expressing mefA after 20 hrs by agar dilution method; conditions: Streptococcus pyogenes, 20 h; read-out: MIC; outline: as §2
[24] = tested on: Streptococcus pneumoniae; assay: Antimicrobial activity against Streptococcus pneumoniae 5 constitutively expressing ermB/mefA after 20 hrs by agar dilution method; conditions: Streptococcus pneumoniae, 20 h; read-out: MIC; outline: as §2
[25] = tested on: Staphylococcus aureus; assay: Antimicrobial activity against Staphylococcus aureus 6 expressing inducible ermB after 20 hrs by agar dilution method; outline: as §1

SMILES | MIC [1] | MIC [2] | MIC [3] | MIC [4] | MIC [5] | MIC [6] | MIC [7] | MIC [8] | MIC [9] | MIC [10] | MIC [11] | MIC [12] | MIC [13] | MIC [14] | MIC [15] | MIC [16] | MIC [17] | MIC [18] | MIC [19] | MIC [20] | other results
CCOC(=O)[C@H]1[C@H](C)O[C@@H](O[C@H]2[C@H](N(C)C)[C@@H](O)[C@H](O[C@H]3[C@@H](CC=O)C[C@@H](C)[C@@H](O)CN(C)CCC[C@H](C/C=C/c4ccc5ccccc5c4)OC(=O)C[C@@H](OC(=O)CC)[C@@H]3OC)O[C@@H]2C)C[C@@]1(C)O | 0.5 µg/mL (≈ 0.507 µM) | 16 µg/mL (≈ 16.2 µM) | 32 µg/mL (≈ 32.5 µM) | 0.5 µg/mL (≈ 0.507 µM) | 8 µg/mL (≈ 8.12 µM) | 32 µg/mL (≈ 32.5 µM) | 0.06 µg/mL (≈ 0.0609 µM) | 0.13 µg/mL (≈ 0.132 µM) | 0.13 µg/mL (≈ 0.132 µM) | 32 µg/mL (≈ 32.5 µM) | 0.5 µg/mL (≈ 0.507 µM) | 8 µg/mL (≈ 8.12 µM) | 32 µg/mL (≈ 32.5 µM) | 0.25 µg/mL (≈ 0.254 µM) | 8 µg/mL (≈ 8.12 µM) | 2 µg/mL (≈ 2.03 µM) | 2 µg/mL (≈ 2.03 µM) | 16 µg/mL (≈ 16.2 µM) | 64 µg/mL (≈ 65 µM) | 0.06 µg/mL (≈ 0.0609 µM) | MIC [21]: 0.13 µg/mL (≈ 0.132 µM); MIC [22]: 2 µg/mL (≈ 2.03 µM); MIC [23]: 1 µg/mL (≈ 1.01 µM); MIC [24]: 32 µg/mL (≈ 32.5 µM); MIC [25]: 1 µg/mL (≈ 1.01 µM)
CCOC(=O)[C@H]1[C@H](C)O[C@@H](O[C@H]2[C@H](N(C)C)[C@@H](O)[C@H](O[C@H]3[C@@H](CC=O)C[C@@H](C)[C@@H](O)CN(C)CCC[C@H](C/C=C/c4cccnc4)OC(=O)C[C@@H](OC(=O)CC)[C@@H]3OC)O[C@@H]2C)C[C@@]1(C)O | 0.5 µg/mL (≈ 0.534 µM) | 8 µg/mL (≈ 8.55 µM) | > 128 µg/mL | 0.25 µg/mL (≈ 0.267 µM) | 32 µg/mL (≈ 34.2 µM) | 32 µg/mL (≈ 34.2 µM) | 0.015 µg/mL (≈ 0.016 µM) | 0.03 µg/mL (≈ 0.032 µM) | 0.03 µg/mL (≈ 0.032 µM) | > 128 µg/mL | 0.25 µg/mL (≈ 0.267 µM) | 32 µg/mL (≈ 34.2 µM) | > 128 µg/mL | 0.06 µg/mL (≈ 0.0641 µM) | 2 µg/mL (≈ 2.14 µM) | 1 µg/mL (≈ 1.07 µM) | 1 µg/mL (≈ 1.07 µM) | 16 µg/mL (≈ 17.1 µM) | > 128 µg/mL | 0.03 µg/mL (≈ 0.032 µM) | MIC [21]: 0.03 µg/mL (≈ 0.032 µM); MIC [22]: 1 µg/mL (≈ 1.07 µM); MIC [23]: 0.5 µg/mL (≈ 0.534 µM); MIC [24]: > 128 µg/mL; MIC [25]: 0.5 µg/mL (≈ 0.534 µM)
CCOC(=O)[C@H]1[C@H](C)O[C@@H](O[C@H]2[C@H](N(C)C)[C@@H](O)[C@H](O[C@H]3[C@@H](CC=O)C[C@@H](C)[C@@H](O)CN(C)CCC[C@H](C/C=C/c4cccc5ccccc45)OC(=O)C[C@@H](OC(=O)CC)[C@@H]3OC)O[C@@H]2C)C[C@@]1(C)O | 1 µg/mL (≈ 1.01 µM) | 16 µg/mL (≈ 16.2 µM) | 64 µg/mL (≈ 65 µM) | 0.5 µg/mL (≈ 0.507 µM) | 2 µg/mL (≈ 2.03 µM) | 64 µg/mL (≈ 65 µM) | 0.06 µg/mL (≈ 0.0609 µM) | 0.06 µg/mL (≈ 0.0609 µM) | 0.06 µg/mL (≈ 0.0609 µM) | 64 µg/mL (≈ 65 µM) | 0.5 µg/mL (≈ 0.507 µM) | 4 µg/mL (≈ 4.06 µM) | 64 µg/mL (≈ 65 µM) | 0.25 µg/mL (≈ 0.254 µM) | 16 µg/mL (≈ 16.2 µM) | 2 µg/mL (≈ 2.03 µM) | 2 µg/mL (≈ 2.03 µM) | 16 µg/mL (≈ 16.2 µM) | > 128 µg/mL | 0.13 µg/mL (≈ 0.132 µM) | MIC [21]: 0.06 µg/mL (≈ 0.0609 µM); MIC [22]: 2 µg/mL (≈ 2.03 µM); MIC [23]: 1 µg/mL (≈ 1.01 µM); MIC [24]: 64 µg/mL (≈ 65 µM); MIC [25]: 1 µg/mL (≈ 1.01 µM)
